bCat KO growth: beta-catenin-lacking colon tumor cell growth suppression | 1.5% of 140,000 active | viability, % at 10 µM | HCT116 beta-catenin knockout viability, CellTiter-Glo, 60 h; hits give low values;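 active = viability at or under a set limit, the compound median less 4 SD, cut at about 6% in these data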
Lung fibro prol: blocks proliferation of human lung fibroblasts; LL 47 human lung fibroblast viability, ATP luminescence; hits give low values; viability, % at 10 µM; 1.1% of 85,000 active; AID 719;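 active = viability at or below 50% in the single dose screen; inactive = viability above 50%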;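 note: compound exposure lasted 72 h before the ATP readout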
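Test system: LL 47 human lung fibroblasts / Quantity: 1,150 cells in each well / Medium: IMEM growth medium with 15% fetal bovine serum / Incubation: 72 h compound exposure at 37 °C after overnight plating / Detection: CellTiter-Glo luminescence measuring cellular ATP / Read-out: % viability versus median cells-only luminescence / Benchmarks: cell-only wells, no compound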
HUVEC prolif 384: blocks proliferation of human endothelial cells. 1.1% of 86,000 active. HUVEC proliferation, CellTiter-Glo luminescence, 72 h; hits give low values. viability, % at 10 µM (by protocol);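 active = viability at or below 30%; inactive = viability above 30%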
H69AR inhibit: growth inhibitors of human H69AR lung tumor cells. H69AR lung tumor viability, ATP luminescence, 72 h; hits give low values. viability, % at 10 µM. 6% of 85,000 active. AID 598;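 active = viability at or below 40%; inactive = viability above 40%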;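 note: multidrug resistant small cell line overexpressing MRP-1 efflux transporter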
HCT116 PTEN-null: growth suppressors of cells with PTEN tumor suppressor deletion. viability, % at 10 µM. HCT116 PTEN-null viability, CellTiter-Glo, 60 h; hits give low values. AID 827. 1.2% of 140,000 active;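 active = viability at or below a set limit, 4 SD under the median of all tested compounds, cut at about 3.7% in these data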;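 note: PTEN knockout HCT116 line with beta catenin targeted HCT116 as companion control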
Of the large screens only hits and unclear results are named; the others gave an inactive call. Many of the other results were omitted from the sample, so hits are more common in it than they were.

Cc1nc(N/C(N)=N/S(=O)(=O)c2ccc([N+](=O)[O-])cc2)nc2ccccc12	none (no result: Lung fibro prol, HUVEC prolif 384, H69AR inhibit)
Cc1cc(C2=CC(C)(c3cc(C)oc3C)Nc3nc(C(F)(F)F)nn32)c(C)o1 (stereo not drawn)	H69AR inhibit 3.2
Cc1ccc(S(=O)(=O)Oc2ccccc2/C=N/NC(=O)c2c(Cl)cnn2C)cc1	H69AR inhibit 33
O=C(CCc1ccc(S(=O)(=O)N2CCOCC2)cc1)Nc1nc(COc2ccccc2)cs1	none (no result: Lung fibro prol, HUVEC prolif 384, H69AR inhibit)
NC(N)=N/N=C/c1ccc(OCc2ccccc2)cc1	bCat KO growth 1.7, HCT116 PTEN-null 1.8 (no result: Lung fibro prol, HUVEC prolif 384, H69AR inhibit)
CC(C)(C)c1ccc(C(O)CCCN2CCC(C(O)(c3ccccc3)c3ccccc3)CC2)cc1 (stereo not drawn)	bCat KO growth 0.7, Lung fibro prol 2.6, HUVEC prolif 384 2.4, H69AR inhibit 0.8, HCT116 PTEN-null 0.8
Cc1ccc[n+](C(C)C(=O)Nc2ccc(C)c([N+](=O)[O-])c2)c1 (stereo not drawn)	none (no result: Lung fibro prol, HUVEC prolif 384, H69AR inhibit)
COc1ccc(Oc2ccc(/C=C/C(=O)c3cccc(OC)c3)cc2[N+](=O)[O-])cc1	bCat KO growth 2.0, HCT116 PTEN-null 1.9 (no result: Lung fibro prol, HUVEC prolif 384, H69AR inhibit)
O=C(CSc1nc2ccccc2o1)Nc1nc2ccc(Br)cc2s1	none (no result: Lung fibro prol, HUVEC prolif 384, H69AR inhibit)
CSc1ccccc1NC(=O)CN(C)CC(=O)Nc1c(F)cccc1F	none (no result: Lung fibro prol, HUVEC prolif 384, H69AR inhibit)
COc1ccc(CCNC(=O)COc2ccc(S(=O)(=O)NC3CCCCC3)cc2Cl)cc1	none (no result: Lung fibro prol, HUVEC prolif 384, H69AR inhibit)
COC(=O)c1ccc(Cl)c(NS(=O)(=O)c2ccc3c(c2)OCCO3)c1	H69AR inhibit 19.7
CCOC(=O)Cn1c2c(c(=N)c3c1CCC3)CCC2	none
C[C@@H]1NC(=O)c2cc([N+](=O)[O-])cc(I)c2NCCCC[C@@H](C(N)=O)NC(=O)[C@H](CCC(=O)O)NC1=O	none (no result: Lung fibro prol, HUVEC prolif 384, H69AR inhibit)
CCOc1cc(-c2cc(-c3ccc(C)cc3)nc(N)c2C#N)ccc1O	H69AR inhibit 6.9
C=CCNc1nc(N2CCCC2)nc2ccccc12	none
COc1ccc(CNC(=O)C2CCN(S(=O)(=O)c3cccc4cccnc34)CC2)cc1	none
COc1ccc(Nc2nnc(SCC(=O)/C=C3/N(C)c4ccccc4C3(C)C)s2)cc1	none (no result: Lung fibro prol, HUVEC prolif 384, H69AR inhibit)
NCCCCC(NC(=O)C1CCCN1C(=O)C1CSSCC(N)C(=O)NC(Cc2ccc(O)cc2)C(=O)NC(Cc2ccccc2)C(=O)NC(CCC(N)=O)C(=O)NC(CC(N)=O)C(=O)N1)C(=O)NCC(N)=O (stereo not drawn)	none (no result: Lung fibro prol, HUVEC prolif 384, H69AR inhibit)
CC1CCCCN1C(=O)CSc1nc(C2CC2)nc2c1cnn2-c1ccccc1 (stereo not drawn)	none (no result: Lung fibro prol, HUVEC prolif 384, H69AR inhibit)
Cc1ccc2nc3c(cc2c1)c(NC(=O)c1ccccn1)nn3CC(C)C	none
CCOc1cc(/C=C(\C#N)c2[nH]nc(N)c2C#N)ccc1O	H69AR inhibit 37
Cc1cccc(-n2ncc3c(N4CCC5(CC4)OCCO5)ncnc32)c1	H69AR inhibit 33 (no result: bCat KO growth, HCT116 PTEN-null)
COc1ccc(C(NC(=O)/C=C/c2ccco2)c2ccc(OC)c(OC)c2)cc1OC	none (no result: Lung fibro prol, HUVEC prolif 384, H69AR inhibit)
Cc1cc(=O)oc2cc(OCC3CC(c4ccccc4)=NO3)ccc12 (stereo not drawn)	H69AR inhibit 24
CCN1CCc2c(C#N)c(N3CCCCC3)nc(NCc3ccccc3)c2C1	bCat KO growth 1.2, HCT116 PTEN-null 0.9
Cc1cc(O)c2c(-c3ccccc3)cc(=O)oc2c1	H69AR inhibit 39
CCN(CC)S(=O)(=O)c1cccc(NC(=O)Nc2cccc(C(F)(F)F)c2)c1	bCat KO growth 4.2, HCT116 PTEN-null 3.2 (no result: Lung fibro prol, HUVEC prolif 384, H69AR inhibit)
CCc1cc2c(=O)c(-c3nc4ccccc4n3C)c(C)oc2c(CN2CCN(C)CC2)c1O	none (no result: Lung fibro prol, HUVEC prolif 384, H69AR inhibit)
c1ccc(-c2oc3ncnc(NCCCn4ccnc4)c3c2-c2ccccc2)cc1	H69AR inhibit 29
CCn1cc(C(=O)NCc2ccco2)c(=O)c2cc(S(=O)(=O)N3CC(C)CC(C)C3)ccc21 (stereo not drawn)	HUVEC prolif 384 22
CCc1ccc(-c2nc(C(N)=O)c3[nH]c(=O)n(-c4ccccc4OC)c3n2)cc1	Lung fibro prol 37, H69AR inhibit 16
CCC(CC)COC(=O)C(C#N)c1nc2ccccc2nc1N1CCN(CC)CC1 (stereo not drawn)	HUVEC prolif 384 3.2
CCOc1ccccc1N1CCN(c2nc(N)c(C#N)c(CC#N)c2C#N)CC1	H69AR inhibit 20
O=C(CN1CCOCC1)Nc1ccccc1Sc1ccc(Cl)cc1	none (no result: Lung fibro prol, HUVEC prolif 384, H69AR inhibit)
Clc1ccc(-c2nc(NCCN3CCOCC3)c3ccccc3n2)cc1	HUVEC prolif 384 9.6
C=Cn1ccnc1P(=S)(c1ccc2c(c1)c1ccccc1n2CC)c1nccn1C=C	H69AR inhibit 13
Cc1ccc(S(=O)(=O)C(C#N)c2nc3ccccc3nc2N2CC(C)OC(C)C2)cc1C (stereo not drawn)	H69AR inhibit 34
CCCCn1c(N)c(-c2nc3ccccc3o2)c2c([N+](=O)[O-])nn(C)c(=O)c21	none (no result: Lung fibro prol, HUVEC prolif 384, H69AR inhibit)
COc1ccc(S(=O)(=O)N2CCc3ccccc32)cc1C(=O)OCc1nnc(-c2ccccc2)o1	none
CCn1c(SCC(=O)c2ccc(O)c(O)c2)nnc1-c1ccccc1OC	H69AR inhibit 36
